# Results from different studies.
# Compare with care: the assays were run in different laboratories.
# Medium: plasma
SMILES,test system,conditions,half-life [h]
CCOCC(=O)N1CCC[C@H](C(=O)NCc2nc(-c3ccc(C#N)nc3)cs2)C1,male Sprague-Dawley rat,"oral, 3 mg/kg",1.6
O=C1CCC(N2Cc3cc(C4CCN(Cc5ccccc5)CC4)ccc3C2=O)C(=O)N1 (stereo not shown),male Sprague-Dawley rat,"intravenous, 1 mg/kg",4.29
COc1cc(-c2cc(C(C)=O)n3ccccc23)c(OC)cc1Cn1ccnc1,male Sprague-Dawley rat,"oral, 5 mg/kg",0.72
Cc1cc(S(=O)(=O)N[C@H]2CC[C@H](CN3CCN(c4cccc(NC5CCC(=O)NC5=O)c4)CC3)CC2)ccc1Nc1ncc(C(F)(F)F)c(N2CCC[C@](C)(O)C2)n1 (stereo partly shown),rat,"intravenous, 2 mg/kg",3.7
C1=C/COCc2cc(ccc2OCCN2CCCC2)Nc2nccc(n2)-c2cccc(c2)COC/1,male Sprague-Dawley rat,"oral, 36 mg/kg",12.1
C=CC(=O)N1CCC[C@@H](n2nc(-c3ccc(Oc4ccccc4)cc3)c3c(N)ncnc32)C1,male Wistar rat,"oral, 40 mg/kg",2.5
C[C@H]1Oc2cc(cnc2N)-c2c(nn(C)c2C#N)CN(C)C(=O)c2ccc(F)cc21,male Sprague-Dawley rat,"oral, 10 mg/kg, single dose",8.82
COCC(=O)N1CCC[C@H](C(=O)NCc2nc(-c3ccc(C#N)cc3)cs2)C1,male Sprague-Dawley rat,"intravenous, 1 mg/kg",1.5
CNS(=O)(=O)c1ccc(Nc2ncc(C(F)(F)F)c(N3CCC[C@](C)(O)C3)n2)c(C)c1,rat,"intravenous, 2 mg/kg",0.8
[2H]c1cc(C)c(NC(=O)c2cnc(Nc3cc(N4CCCCC4)nc(C)n3)s2)c(Cl)c1,male Sprague-Dawley rat,"intravenous, 1 mg/kg",1.7
CNC(=O)c1cc(Oc2ccc(NC(=O)Nc3ccc(Cl)c(C(F)(F)F)c3)cc2)ccn1,male Sprague-Dawley rat,"oral, 100 mg/kg, single dose",13.8
NCCOCC(=O)N1CCC[C@H](C(=O)NCc2nc(-c3ccc(C(F)(F)F)cc3)cs2)C1,male Sprague-Dawley rat,"intravenous, 1 mg/kg",4.4
Cc1cc(S(=O)(=O)NC2CC(N3CC[C@@H](OC4CN(c5cccc6c5n(C)c(=O)n6C5CCC(=O)NC5=O)C4)[C@H](F)C3)C2)ccc1Nc1ncc(C(F)(F)F)c(N2CCC[C@](C)(O)C2)n1 (stereo partly shown),rat,"intravenous, 2 mg/kg",2.4
